Here are results for 20 molecules from ChEMBL document CHEMBL1153518 (J Med Chem, 2009).

SMILES strings stand for the structures.

The test system of data set [1] is Human alphaherpesvirus 1. Briefly: Antiviral activity against HSV1 KOS infected in HEL cells assessed as inhibition of virus-induced cytopathicity. In kind it is functional, organism-based. The note with it: Human alphaherpesvirus 1, KOS. The gist of the method:
(§1)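 Confluent human embryonic lung fibroblast monolayers inoculated with 100 CCID50 virus. After 1–2 h adsorption, residual virus was removed and cultures were incubated with varying compound concentrations. Cytopathicity was scored once untreated infected controls reached full cytopathicity.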

The test system of data set [2] is Human alphaherpesvirus 2. Description: Antiviral activity against HSV2 G infected in HEL cells assessed as inhibition of virus-induced cytopathicity. The note with it: Human alphaherpesvirus 2, strain G. Format: functional, organism-based. The procedure, abridged:
as §1
A general note: Cytopathic effects are the visible damage that an infection or toxin causes in cultured cells.

Data set [3] has as its system Human alphaherpesvirus 1. Description: Antiviral activity against acyclovir […]-resistant thymidine kinase-deficient HSV1 KOS infected in HEL cells assessed as inhibition of virus-induced cytopathicity. As to conditions: Human alphaherpesvirus 1, KOS. Format: functional, organism-based. The procedure, abridged:
as §1

Data set [4] is described as follows: Cytotoxicity against HEL cells assessed as concentration required to cause alteration in cell alteration by microscopically. The note with it: human. Format: cell-based.
Data set [5] has as its system Human immunodeficiency virus 1. Description: Antiviral activity against HIV1 3B/Lai infected in human CEM cells assessed as inhibition of virus-induced cytopathicity after 4 days. Format: functional, organism-based. The note with it: Human immunodeficiency virus 1, 3B/Lai, CCRF-CEM, 96 h. The procedure, abridged:
(§2)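 Human CEM cells (~3 × 10^5 cells/mL) infected with 100 CCID50 per mL of HIV-1(IIIB) or HIV-2(ROD), then seeded into wells holding compound dilutions. Incubated 4 days at 37°C. Giant cell formation was scored microscopically.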

In data set [6] the test system is Human immunodeficiency virus 2. Description: Antiviral activity against HIV2 ROD infected in human CEM cells assessed as inhibition of virus-induced cytopathicity after 4 days. In kind it is functional, organism-based. As to conditions: Human immunodeficiency virus 2, ISOLATE ROD, CCRF-CEM, 96 h. The gist of the method:
as §2

The test system of data set [7] is Human immunodeficiency virus 1. Briefly: Antiviral activity against HIV1 3B/Lai infected in human MT4 cells assessed as suppression of p24 production after 3 days. Format: functional, organism-based. As to conditions: Human immunodeficiency virus 1, 3B/Lai, MT4, 72 h. The procedure, abridged: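 MT-4 cells (1 × 10^4 cells/mL) in fresh medium infected with X4LAI.04 stock, 10 μL (0.7 ng p24) per mL of cell suspension. Mixed with medium carrying compound dilutions and kept at 37°C. After 3 days, p24 was measured in culture supernatants.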

The test system of data set [8] is HEL. Briefly: Cytotoxicity against HEL cells assessed as inhibition of cell proliferation. Format: cell-based. As to conditions: Homo sapiens.
The test system of data set [9] is CCRF-CEM. Description: Cytotoxicity against human CEM cells assessed as decrease in cell viability. In kind it is cell-based.
The subject of data set [10] is MT4. Description: Cytotoxicity against human MT4 cells assessed as decrease in cell viability. Format: cell-based. The procedure, abridged: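 MT-4 viability was measured by automated propidium iodide-based cell counting, enumerating total and dead cells in untreated and compound-treated cultures.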
Data set [11] concerns MT4. Briefly: Cytotoxicity against human MT4 cells assessed as inhibition of cell proliferation. In kind it is cell-based.

As a reminder, the EC50 is the concentration needed to bring the measured effect to its halfway point. Take `COC(=O)[C@H](C)NP(=O)(OCCOCn1cnc2c(=O)[nH]c(N)nc21)Oc1ccccc1` (stereo not given in full): the EC50 is 20 µM in data set [1]; 16 µM in data set [2]; 79 µM in data set [3]; 17 µM in data set [5]; 26 µM in data set [6]; 15 µM in data set [7]. Moreover, the MCC in [4] is above 100 µM.
For orientation: IC50 means the concentration at which inhibition is half-maximal. Consider `CC(C)(NP(=O)(OCCOCn1cnc2c(=O)[nH]c(N)nc21)Oc1cccc2ccccc12)C(=O)OCc1ccccc1` (stereo not given), for which the EC50 is 2.4 µM in data set [1]; 1.6 µM in data set [2]; 3.2 µM in [3]; at least 100 µM in data set [5]; 79 µM in data set [6]. In [4], the MCC is above 50 µM. Moreover, the concentration for half-maximal inhibition (IC50) in data set [8] and in data set [9] was above 100 µM throughout.
By CC50 is commonly meant the concentration at which the toxic effect on the cells reaches its halfway point. For `CN(C)/C=N/c1nc2c(ncn2COCCOP(=O)(Oc2ccccc2)N2CCC[C@H]2C(=O)OCc2ccccc2)c(=O)[nH]1` (stereo not given in full), the IC50 in [10] was above 150 µM; in data set [9], 45 µM. Further, the EC50 in data set [5] is above 20 µM; in [6] it was above 20 µM; in data set [7] it was 30 µM. For the same molecule, the CC50 in [11] is 90 µM.
For `CN(C)/C=N/c1nc2c(ncn2COCCOP(=O)(NC(C)(C)C(=O)OCc2ccccc2)Oc2ccccc2)c(=O)[nH]1` (stereo not given), the IC50 in data set [10] is above 150 µM; in data set [9], above 100 µM. Moreover, the EC50 in [5] is above 100 µM; in [6], above 100 µM; in data set [7], 70 µM. Further, the CC50 in data set [11] is above 150 µM.
With `CCCOC(=O)[C@H](C)NP(=O)(OCCOCn1cnc2c(=O)[nH]c(N)nc21)Oc1cccc2ccccc12` (stereo not given in full), the EC50 in data set [1] was 5.5 µM; in data set [2] it was 1.9 µM; in [3], 16 µM; in data set [5], 6.6 µM; in [6], 24 µM; in [7] it was 10 µM. Moreover, in [4], the MCC is at least 50 µM. Besides, the IC50 in data set [8] was 68 µM.
Consider `COC(=O)[C@@H](NP(=O)(OCCOCn1cnc2c(=O)[nH]c(N)nc21)Oc1cccc2ccccc12)C(C)C` (stereo not given in full), for which the EC50 in [1], in data set [2], in [3], in data set [5] and in data set [6] was above 100 µM each time. Further, the MCC in data set [4] was above 100 µM. Moreover, the half-maximal inhibitory concentration (IC50) in data set [9] is above 100 µM.
Take `CN(C)/C=N/c1nc2c(ncn2COCCOP(=O)(NC(C)(C)C(=O)OCc2ccccc2)Oc2cccc3ccccc23)c(=O)[nH]1` (stereo not given): the IC50 in data set [10] was found to be 140 µM; in [9], 40 µM. In addition, the results for the EC50 in data set [5], in [6] and in data set [7] were above 20 µM, above 20 µM and 15 µM, respectively. Moreover, the CC50 in data set [11] is 45 µM.
Turning to `COC(=O)[C@@H](NP(=O)(OCCOCn1cnc2c(=O)[nH]c(/N=C/N(C)C)nc21)Oc1cccc2ccccc12)C(C)C` (stereo not given in full), the IC50 in data set [10] is above 150 µM; in [9] it was above 100 µM. The EC50 is above 100 µM in data set [5], above 100 µM in [6] and above 150 µM in data set [7]. Moreover, the CC50 in data set [11] is above 150 µM.
As for `Nc1nc2c(ncn2COCCOP(=O)(NC(Cc2ccccc2)C(=O)OCc2ccccc2)Oc2ccccc2)c(=O)[nH]1` (stereo not given), the EC50 in [1] was 17 µM; in [2] it was 8 µM; in data set [5], 26 µM; in data set [6], 34 µM; in [7], 16 µM. In data set [4], the MCC is above 50 µM. Further, the IC50 in data set [8] came to 87 µM.
In the case of `C[C@@H](NP(=O)(OCCOCn1cnc2c(=O)[nH]c(N)nc21)Oc1ccccc1)C(=O)OCc1ccccc1` (stereo not given in full), the EC50 in [1] is 2 µM; in data set [2], 1.4 µM; in [3], 23 µM; in data set [6], above 250 µM. Further, the MCC in data set [4] was above 100 µM. The IC50 in [9] is at least 250 µM.
In the case of `Nc1nc2c(ncn2COCCOP(=O)(Oc2ccccc2)N2CCC[C@H]2C(=O)OCc2ccccc2)c(=O)[nH]1` (stereo not given in full), the EC50 was above 100 µM in data set [1]; above 100 µM in [2]; above 100 µM in [3]; above 20 µM in [5]; above 20 µM in data set [6]. Moreover, in data set [4], the MCC is above 100 µM. The IC50 in [8] and in [9] was above 100 µM each time.
On to `CC(C)[C@H](NP(=O)(OCCOCn1cnc2c(=O)[nH]c(N)nc21)Oc1ccccc1)C(=O)OCc1ccccc1` (stereo not given in full), for which the EC50 is 2 µM in [1]; 0.85 µM in data set [2]; 7.5 µM in [3]; above 50 µM in data set [5]; above 50 µM in data set [6]. The MCC in data set [4] is above 100 µM. Moreover, the IC50 in data set [9] was at least 100 µM.
On to `CCOC(=O)[C@@H](NP(=O)(OCCOCn1cnc2c(=O)[nH]c(N)nc21)Oc1cccc2ccccc12)C(C)C` (stereo not given in full), for which the EC50 in data set [1] was 51 µM; in data set [2], 32 µM; in data set [3] it was 42 µM; in data set [5], above 100 µM; in data set [6] it was above 100 µM. In addition, the MCC in data set [4] is above 100 µM. Besides, the IC50 in data set [9] was above 100 µM.
For `COC(=O)[C@H](NP(=O)(OCCOCn1cnc2c(=O)[nH]c(N)nc21)Oc1cccc2ccccc12)C(C)C` (stereo not given in full), the EC50 in data set [1], in data set [2], in data set [3], in [5] and in [6] was above 100 µM in each case. In addition, the MCC in data set [4] is above 100 µM. Moreover, the IC50 in data set [9] was above 100 µM.
As to `C[C@H](NP(=O)(OCCOCn1cnc2c(=O)[nH]c(N)nc21)Oc1ccc(F)cc1)C(=O)OCc1ccccc1` (stereo not given in full), the EC50 was 0.9 µM in [1], 0.5 µM in data set [2], 1.5 µM in data set [3] and above 20 µM in data set [6]. The MCC in data set [4] is above 100 µM. Moreover, the IC50 in [9] amounted to 76 µM.
As to `CC[C@H](C)[C@H](NP(=O)(OCCOCn1cnc2c(=O)[nH]c(N)nc21)Oc1ccccc1)C(=O)OCc1ccccc1` (stereo not given in full), the EC50 in data set [1] was 1.1 µM; in [2] it was 1.1 µM; in data set [3], 1.4 µM; in data set [5], above 20 µM; in [6], above 20 µM. Moreover, the MCC in [4] was above 100 µM.
With `Nc1nc2c(ncn2COCCOP(=O)(NCC(=O)OCc2ccccc2)Oc2ccccc2)c(=O)[nH]1` (stereo not given), the EC50 is 3 µM in data set [1]; 0.8 µM in data set [2]; 9 µM in data set [3]; above 100 µM in [5]; above 100 µM in data set [6]. The MCC in data set [4] was above 100 µM. Further, in data set [9], the IC50 is above 100 µM.
As to `CC(C)(NP(=O)(OCCOCn1cnc2c(=O)[nH]c(N)nc21)Oc1ccccc1)C(=O)OCc1ccccc1` (stereo not given), the values for the IC50 in data set [10] and in [9] were above 150 µM and above 100 µM, respectively. Also, the 50% effective concentration (EC50) in data set [1] was 1.4 µM; in data set [2], 0.8 µM; in data set [3], 5.5 µM; in data set [6], above 100 µM; in data set [7], 7 µM. Further, the MCC in [4] is above 100 µM. The CC50 in data set [11] is above 150 µM.
`CC(C)C[C@H](NP(=O)(OCCOCn1cnc2c(=O)[nH]c(N)nc21)Oc1ccccc1)C(=O)OCc1ccccc1` (stereo not given in full): the half-inhibitory concentration (IC50) in data set [10] was above 150 µM; in data set [9] it was above 20 µM. Besides, the EC50 was 0.8 µM in data set [1]; 0.7 µM in data set [2]; 1.4 µM in [3]; above 20 µM in [5]; above 20 µM in data set [6]; 0.8 µM in data set [7]. The MCC in [4] is above 100 µM. For the same molecule, in [11], the half-maximal cytotoxic concentration (CC50) was 17 µM.
As for `Nc1nc2c(ncn2COCCO)c(=O)[nH]1` [ACYCLOVIR], the half-maximal inhibitory concentration (IC50) in data set [10] and in data set [9] was above 250 µM each time. Moreover, the MCC in data set [4] was above 100 µM. Further, the EC50 in data set [5] and in data set [6] was above 250 µM each time. Moreover, the cytotoxic concentration (CC50) in [11] was above 250 µM.
